In ChEMBL document CHEMBL1255336, “Single-dose safety and pharmacokinetics of ST-246, a novel orthopoxvirus egress inhibitor” (Antimicrob Agents Chemother, 2008):

What was measured:
[1] = AUC(0 to infinity) in nonfasting healthy human at 1000 mg, po administered as single dose measured after 72 hrs; type: ADME, organism-based; parameters: dose 1000 mg, time infinity, route oral; details: plasma
Procedure, shortened: (§1)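 Randomised placebo-controlled single oral dose in healthy subjects (8 active, 2 placebo per group); groups 1–3 fasting, group 4 nonfasting. Plasma sampled predose to 48 h (groups 1–3) or 72 h (group 4), centrifuged 4°C, stored –70°C. LC-MS/MS with analog internal standard. Noncompartmental analysis on actual times; Cmax observed; AUC by trapezoid rule, extrapolated with kel; CL = dose/AUC0-∞.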

[2] = AUClast in nonfasting healthy human at 1000 mg, po administered as single dose measured after 72 hrs; type: ADME, organism-based; parameters: time < 72 hr, dose 1000 mg, route oral; details: plasma; procedure, shortened: as §1
[3] = Terminal half life in fasting healthy human at 1000 mg, po administered as single dose measured after 48 hrs; type: ADME, organism-based; details: in vivo
Procedure, shortened: (§2)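 Healthy volunteers, 8 per group on active drug (2 placebo), single fasting oral dose. Venous plasma drawn predose and 0.5–12, 24, 48 h postdose, kept at –70°C, assayed by validated LC-MS/MS with analog internal standard. Noncompartmental analysis on actual times; Tmax observed directly; kel by log-linear regression of ≥3 terminal points; CL = dose/AUC0-∞. Median values.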

[4] = Plasma clearance in fasting healthy human at 1000 mg, po administered as single dose measured after 48 hrs; type: ADME, organism-based; procedure, shortened: as §1
[5] = Apparent Cmax in nonfasting healthy human at 1000 mg, po administered as single dose measured after 72 hrs; type: ADME, organism-based; parameters: dose 1000 mg, route oral; details: in vivo; procedure, shortened: as §1
Homo sapiens [6] = assay: Toxicity in fasting healthy human assessed as neutropenia at 1000 mg, po administered as single dose measured after 48 hrs; type: organism-based; details: in vivo
Procedure, shortened: (§3)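 Randomized, placebo-controlled single oral dose in healthy adults, groups of 10 (8 drug, 2 placebo), dose escalated after safety review. Fasting groups got 500, 1,000 or 2,000 mg; one group got 1,000 mg fed. Treatment-emergent adverse events, vital signs, hematology, chemistries, urinalysis and ECG were recorded through day 1 and follow-up at weeks 1 and 4. Drug relation was judged blinded.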

Homo sapiens [7] = assay: Toxicity in fasting healthy human assessed as adverse events at 1000 mg, po administered as single dose measured after 48 hrs; type: organism-based; details: in vivo; procedure, shortened: as §3
[8] = Apparent oral clearance in fasting healthy human at 1000 mg, po administered as single dose measured after 48 hrs; type: ADME, organism-based; details: in vivo; procedure, shortened: as §1
[9] = AUC(0 to infinity) in fasting healthy human at 500 mg, po administered as single dose measured after 48 hrs; type: ADME, organism-based; parameters: dose 500 mg, route oral, time infinity; details: plasma; procedure, shortened: as §1
[10] = Median half life in fasting healthy human at 2000 mg, po administered as single dose measured after 48 hrs; type: ADME, organism-based; details: in vivo; procedure, shortened: as §2
Homo sapiens [11] = assay: Toxicity in healthy human assessed as adverse events at 1000 mg, po administered as single dose measured after 72 hrs; type: organism-based; details: in vivo; procedure, shortened: as §3
[12] = Terminal half life in fasting healthy human at 2000 mg, po administered as single dose measured after 48 hrs; type: ADME, organism-based; details: in vivo; procedure, shortened: as §2
[13] = AUC(0 to infinity) in fasting healthy human at 1000 mg, po administered as single dose measured after 48 hrs; type: ADME, organism-based; parameters: dose 1000 mg, time infinity, route oral; details: plasma; procedure, shortened: as §1
[14] = AUClast in fasting healthy human at 1000 mg, po administered as single dose measured after 48 hrs; type: ADME, organism-based; parameters: dose 1000 mg, time < 48 hr, route oral; details: plasma; procedure, shortened: as §1
Homo sapiens [15] = assay: Toxicity in fasting healthy human assessed as constipation at 1000 mg, po administered as single dose measured after 48 hrs; type: organism-based; details: in vivo; procedure, shortened: as §3
[16] = Plasma clearance in fasting healthy human at 500 mg, po administered as single dose measured after 48 hrs; type: ADME, organism-based; procedure, shortened: as §1
[17] = Terminal half life in nonfasting healthy human at 1000 mg, po administered as single dose measured after 72 hrs; type: ADME, organism-based; details: in vivo
Procedure, shortened: (§4)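 Healthy volunteers (8 active, 2 placebo) given a single 1,000 mg oral dose in the fed state. Plasma sampled predose, at 0.5–12 h, 24, 48 and 72 h postdose and analysed by validated LC-MS/MS. Noncompartmental analysis on actual sampling times. Tmax observed directly; t1/2 from kel fitted to ≥3 terminal log-linear points. Median values.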

[18] = AUClast in fasting healthy human at 500 mg, po administered as single dose measured after 48 hrs; type: ADME, organism-based; parameters: dose 500 mg, time < 48 hr, route oral; details: plasma; procedure, shortened: as §1
[19] = AUC(0 to infinity) in fasting healthy human at 2000 mg, po administered as single dose measured after 48 hrs; type: ADME, organism-based; parameters: dose 2000 mg, time infinity, route oral; details: plasma; procedure, shortened: as §1
Homo sapiens [20] = assay: Toxicity in healthy human assessed as headache at 1000 mg, po administered as single dose measured after 72 hrs; type: organism-based; details: in vivo; procedure, shortened: as §3
[21] = AUClast in fasting healthy human at 2000 mg, po administered as single dose measured after 48 hrs; type: ADME, organism-based; parameters: time < 48 hr, dose 2000 mg, route oral; details: plasma; procedure, shortened: as §1
[22] = Plasma clearance in nonfasting healthy human at 1000 mg, po administered as single dose measured after 72 hrs; type: ADME, organism-based; procedure, shortened: as §1
[23] = Cmax in nonfasting healthy human at 1000 mg, po administered as single dose measured after 72 hrs; type: ADME, organism-based; parameters: dose 1000 mg, route oral; details: in vivo; procedure, shortened: as §1
[24] = Cmax in fasting healthy human at 1000 mg, po administered as single dose measured after 48 hrs; type: ADME, organism-based; parameters: dose 1000 mg, route oral; details: in vivo; procedure, shortened: as §1
Homo sapiens [25] = assay: Toxicity in fasting healthy human assessed as feeling abnormal at 500 mg, po administered as single dose measured after 48 hrs; type: organism-based; details: in vivo; procedure, shortened: as §3
[26] = Median half life in fasting healthy human at 500 mg, po administered as single dose measured after 48 hrs; type: ADME, organism-based; details: in vivo; procedure, shortened: as §2
[27] = Apparent oral clearance in nonfasting healthy human at 1000 mg, po administered as single dose measured after 72 hrs; type: ADME, organism-based; details: in vivo; procedure, shortened: as §1
[28] = Tmax in nonfasting healthy human at 1000 mg, po administered as single dose measured after 72 hrs; type: ADME, organism-based; details: in vivo; procedure, shortened: as §4
[29] = Cmax in fasting healthy human at 2000 mg, po administered as single dose measured after 48 hrs; type: ADME, organism-based; parameters: dose 2000 mg, route oral; details: in vivo; procedure, shortened: as §1
Homo sapiens [30] = assay: Toxicity in fasting healthy human assessed as headache at 500 mg, po administered as single dose measured after 48 hrs; type: organism-based; details: in vivo; procedure, shortened: as §3
Homo sapiens [31] = assay: Median half life in fasting healthy human at 1000 mg, po administered as single dose measured after 48 hrs; type: ADME, organism-based; details: in vivo
[32] = Apparent oral clearance in fasting healthy human at 500 mg, po administered as single dose measured after 48 hrs; type: ADME, organism-based; details: in vivo; procedure, shortened: as §1
Homo sapiens [33] = assay: Toxicity in fasting healthy human assessed as back pain at 500 mg, po administered as single dose measured after 48 hrs; type: organism-based; details: in vivo; procedure, shortened: as §3
[34] = Apparent oral clearance in fasting healthy human at 2000 mg, po administered as single dose measured after 48 hrs; type: ADME, organism-based; details: in vivo; procedure, shortened: as §2
Homo sapiens [35] = assay: Toxicity in fasting healthy human assessed as adverse events at 500 mg, po administered as single dose measured after 48 hrs; type: organism-based; details: in vivo
Procedure, shortened: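 Healthy subjects given single oral dose, 8 active and 2 placebo per group. Safety covered adverse events, vital signs, ECG (day 1 and week 4), hematology, chemistries, urinalysis before and after dosing. Follow-up visits at week 1 and week 4. Cohort safety was reviewed before the next dose group.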

[36] = Tmax in fasting healthy human at 500 mg, po administered as single dose measured after 48 hrs; type: ADME, organism-based; details: in vivo; procedure, shortened: as §2
[37] = Plasma clearance in fasting healthy human at 2000 mg, po administered as single dose measured after 48 hrs; type: ADME, organism-based; procedure, shortened: as §1
[38] = Cmax in fasting healthy human at 500 mg, po administered as single dose measured after 48 hrs; type: ADME, organism-based; parameters: dose 500 mg, route oral; details: in vivo; procedure, shortened: as §1
[39] = Terminal half life in fasting healthy human at 500 mg, po administered as single dose measured after 48 hrs; type: ADME, organism-based; details: in vivo; procedure, shortened: as §2
[40] = Tmax in fasting healthy human at 1000 mg, po administered as single dose measured after 48 hrs; type: ADME, organism-based; details: in vivo
[41] = Tmax in fasting healthy human at 2000 mg, po administered as single dose measured after 48 hrs; type: ADME, organism-based; details: in vivo; procedure, shortened: as §2

Work on `O=C(NN1C(=O)[C@@H]2[C@@H]3C=C[C@@H]([C@H]4C[C@@H]34)[C@@H]2C1=O)c1ccc(C(F)(F)F)cc1` [TECOVIRIMAT] yielded an AUC(0-inf) [1] of 35900 ng·h/mL, an AUC(0-t) at 72 h [2] of 34100 ng·h/mL and a half-life [3] of 40 h. For the same compound, the CL/F [4] was 838 mL/min, the Cmax [5] was 3120 ng/mL and the Activity (Homo sapiens [6]) was 12.5%. The Activity (Homo sapiens [7]) was 12.5%, the CL/F [8] was 817 mL/min and the AUC(0-inf) [9] was 9810 ng·h/mL. For the same compound, the half-life [10] was 18.9 h, the Activity (Homo sapiens [11]) was 12.5% and the half-life [12] was 22 h. It also gave an AUC(0-inf) [13] of 24900 ng·h/mL, an AUC(0-t) at 48 h [14] of 21100 ng·h/mL and an Activity (Homo sapiens [15]) of 12.5%. For the same compound, the CL/F [16] was 860 mL/min, the half-life [17] was 17 h and the AUC(0-t) at 48 h [18] was 9880 ng·h/mL. It also gave an AUC(0-inf) [19] of 25700 ng·h/mL, an Activity (Homo sapiens [20]) of 12.5% and an AUC(0-t) at 48 h [21] of 24500 ng·h/mL. For the same compound, the CL/F [22] was 513 mL/min, the Cmax [23] was 2930 ng/mL and the Cmax [24] was 1810 ng/mL. It also gave an Activity (Homo sapiens [25]) of 12.5%, a half-life [26] of 20.9 h and a CL/F [27] of 500 mL/min. It also gave a Tmax [28] of 5 h, a Cmax [29] of 2550 ng/mL and an Activity (Homo sapiens [30]) of 12.5%. For the same compound, the t1/2 (Homo sapiens [31]) was 19.8 h, the CL/F [32] was 883 mL/min and the Activity (Homo sapiens [33]) was 12.5%. It also gave a CL/F [34] of 1320 mL/min, an Activity (Homo sapiens [35]) of 25% and a Tmax [36] of 2 h. It also gave a CL/F [37] of 1290 mL/min, a Cmax [38] of 934 ng/mL and a half-life [39] of 26 h. It also gave a Tmax [40] of 3 h and a Tmax [41] of 3 h.
